Experimental data reported in PMC7746607 (Nature, 2020).

How the values were obtained:
[1] = molecular target: mouse KSR1-Nanoluc (KSR-bound MEK) (UniProt Q02750+Q61097); experiment: NanoBRET in-cell steady-state competition with tram-bo tracer on KSR1-luc; type: binding; conditions: MEK1-luc vs KSR1-luc
KSR1-luc (KSR-bound MEK) = KSR1-luc (KSR-bound MEK) (UniProt Q02750+Q61097); experiment: NanoBRET washout, intracellular residence time on KSR1-luc; type: binding, mouse; conditions: 175-minute time course, range of inhibitor concentrations, tram-bo 1 μM
KSR1-luc (KSR-bound MEK), sequence (Q02750 whole entry): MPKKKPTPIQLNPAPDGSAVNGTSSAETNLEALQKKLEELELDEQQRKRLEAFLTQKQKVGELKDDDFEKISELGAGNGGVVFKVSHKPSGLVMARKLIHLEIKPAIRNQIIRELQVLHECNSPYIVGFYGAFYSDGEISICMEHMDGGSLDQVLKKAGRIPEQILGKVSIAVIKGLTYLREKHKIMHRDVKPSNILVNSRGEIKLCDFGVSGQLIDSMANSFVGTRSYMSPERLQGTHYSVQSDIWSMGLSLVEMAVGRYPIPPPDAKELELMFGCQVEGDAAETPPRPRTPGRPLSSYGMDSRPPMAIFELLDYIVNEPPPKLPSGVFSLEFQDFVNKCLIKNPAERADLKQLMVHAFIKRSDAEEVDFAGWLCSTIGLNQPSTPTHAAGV
KSR1-luc (KSR-bound MEK), sequence (Q61097 whole entry): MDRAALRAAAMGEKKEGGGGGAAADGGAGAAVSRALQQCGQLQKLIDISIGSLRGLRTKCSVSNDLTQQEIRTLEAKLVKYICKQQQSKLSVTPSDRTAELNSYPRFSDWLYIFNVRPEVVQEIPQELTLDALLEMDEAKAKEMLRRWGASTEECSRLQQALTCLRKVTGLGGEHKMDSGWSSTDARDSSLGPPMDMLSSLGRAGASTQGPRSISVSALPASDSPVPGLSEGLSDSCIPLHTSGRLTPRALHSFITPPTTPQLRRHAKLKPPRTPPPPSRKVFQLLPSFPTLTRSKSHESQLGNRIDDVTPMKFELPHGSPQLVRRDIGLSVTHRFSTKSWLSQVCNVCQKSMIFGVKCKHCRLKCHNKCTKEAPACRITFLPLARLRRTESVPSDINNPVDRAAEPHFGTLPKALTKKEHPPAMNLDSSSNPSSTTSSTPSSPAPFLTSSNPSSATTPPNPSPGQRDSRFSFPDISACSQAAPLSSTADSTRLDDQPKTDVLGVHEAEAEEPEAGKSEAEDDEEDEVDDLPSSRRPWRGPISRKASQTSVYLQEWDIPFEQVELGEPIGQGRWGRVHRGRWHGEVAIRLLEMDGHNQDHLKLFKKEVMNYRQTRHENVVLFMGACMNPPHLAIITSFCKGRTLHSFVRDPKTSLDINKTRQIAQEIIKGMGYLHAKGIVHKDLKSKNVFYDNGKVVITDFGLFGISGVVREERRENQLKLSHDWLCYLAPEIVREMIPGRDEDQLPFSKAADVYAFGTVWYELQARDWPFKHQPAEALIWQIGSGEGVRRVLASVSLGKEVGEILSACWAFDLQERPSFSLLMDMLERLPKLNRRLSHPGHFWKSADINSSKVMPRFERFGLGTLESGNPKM

MEK1-luc = MEK1-luc (Homo sapiens, UniProt Q02750); experiment: NanoBRET washout, intracellular residence time on MEK1-luc; type: binding; conditions: 175-minute time course, tram-bo 1 μM
MEK1-luc, sequence (Q02750 whole entry): as the sequence (Q02750 whole entry) above

[2] = molecular target: BRAF and MEK1 interaction (Homo sapiens, UniProt Q02750); experiment: IP/WB of endogenous MEK1 from HCT116 cells, BRAF pulldown; type: cell-based; conditions: HCT116, 200 nM, 1 hour
BRAF and MEK1 interaction, sequence (Q02750 whole entry): as above
Method in brief: (§1)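 HCT116 cells were plated 48 h to ~70% confluency, then transfected (Lipofectamine 3000) with FLAG-KSR1 (2.3 μg, WT) or FLAG-BRAF (10 μg, WT). At 24 h cells got 0.1% DMSO or 200 nM test compound for 1 h, then were lysed in NP-40 buffer on ice for 30 min. 250 μg lysate was rotated 4 h at 4 °C with anti-MEK1/Protein A resin, with an IgG control. Anti-FLAG immunoblot; three independent experiments.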

RET-luc = RET-luc (Homo sapiens, UniProt P07949); experiment: NanoBRET control kinase dose response, RET-luc; type: binding; conditions: 293T cells, tram-bo or tracer K5
RET-luc, sequence (P07949 29-1114): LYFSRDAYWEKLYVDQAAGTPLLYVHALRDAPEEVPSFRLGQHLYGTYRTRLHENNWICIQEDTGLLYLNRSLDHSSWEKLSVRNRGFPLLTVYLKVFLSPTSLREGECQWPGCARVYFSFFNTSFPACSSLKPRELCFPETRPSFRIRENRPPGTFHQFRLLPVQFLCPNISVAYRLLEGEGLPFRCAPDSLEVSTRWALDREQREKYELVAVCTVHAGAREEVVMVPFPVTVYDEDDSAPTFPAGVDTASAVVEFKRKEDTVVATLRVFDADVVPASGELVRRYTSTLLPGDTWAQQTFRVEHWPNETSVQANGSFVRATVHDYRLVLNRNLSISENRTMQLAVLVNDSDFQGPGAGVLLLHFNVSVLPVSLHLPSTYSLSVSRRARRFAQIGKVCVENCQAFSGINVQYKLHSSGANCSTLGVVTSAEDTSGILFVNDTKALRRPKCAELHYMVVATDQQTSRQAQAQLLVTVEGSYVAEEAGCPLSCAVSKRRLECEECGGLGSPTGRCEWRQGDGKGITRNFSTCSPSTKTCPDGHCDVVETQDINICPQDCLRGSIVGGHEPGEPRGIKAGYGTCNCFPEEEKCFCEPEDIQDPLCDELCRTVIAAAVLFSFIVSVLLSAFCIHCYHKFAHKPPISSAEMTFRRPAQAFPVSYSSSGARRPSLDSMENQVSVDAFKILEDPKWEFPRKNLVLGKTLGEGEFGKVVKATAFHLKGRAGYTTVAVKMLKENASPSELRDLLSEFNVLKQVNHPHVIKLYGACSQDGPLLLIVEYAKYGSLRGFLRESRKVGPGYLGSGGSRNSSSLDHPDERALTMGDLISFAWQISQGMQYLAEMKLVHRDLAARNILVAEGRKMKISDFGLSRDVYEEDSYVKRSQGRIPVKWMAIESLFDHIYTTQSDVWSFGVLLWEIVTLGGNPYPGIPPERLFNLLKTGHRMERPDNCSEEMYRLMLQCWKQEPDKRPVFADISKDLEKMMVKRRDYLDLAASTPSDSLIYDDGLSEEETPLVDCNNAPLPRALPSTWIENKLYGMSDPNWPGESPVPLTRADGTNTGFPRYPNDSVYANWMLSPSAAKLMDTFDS

SRC-luc = SRC-luc (Homo sapiens, UniProt P12931); experiment: NanoBRET control kinase dose response, SRC-luc; type: binding; conditions: 293T cells, tram-bo or tracer K4
SRC-luc, sequence (P12931 whole entry): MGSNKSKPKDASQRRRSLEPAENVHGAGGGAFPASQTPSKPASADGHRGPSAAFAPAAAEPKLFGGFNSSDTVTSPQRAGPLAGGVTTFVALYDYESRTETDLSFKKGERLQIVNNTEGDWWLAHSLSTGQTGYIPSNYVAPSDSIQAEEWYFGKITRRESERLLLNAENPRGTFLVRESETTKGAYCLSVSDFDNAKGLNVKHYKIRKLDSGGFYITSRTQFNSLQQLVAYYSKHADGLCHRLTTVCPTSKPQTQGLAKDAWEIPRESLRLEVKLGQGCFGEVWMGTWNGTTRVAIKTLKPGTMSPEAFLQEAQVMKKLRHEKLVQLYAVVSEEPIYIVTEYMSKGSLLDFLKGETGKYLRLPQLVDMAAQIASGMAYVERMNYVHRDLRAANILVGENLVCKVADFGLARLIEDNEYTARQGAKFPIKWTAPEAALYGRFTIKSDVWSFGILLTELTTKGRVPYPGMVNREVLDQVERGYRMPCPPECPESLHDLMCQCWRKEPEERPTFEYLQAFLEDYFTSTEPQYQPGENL

[3] = molecular target: KSR1 and MEK1 interaction (UniProt Q02750+Q61097); type: cell-based, mouse KSR1, human HCT116 cells; conditions: HCT116, wild-type KSR1, 200 nM, 1 hour
KSR1 and MEK1 interaction, sequence (Q02750 whole entry): as the sequence (Q02750 whole entry) above
KSR1 and MEK1 interaction, sequence (Q61097 whole entry): as the sequence (Q61097 whole entry) above
Method in brief: as §1

mouse KSR1-Nanoluc (KSR-bound MEK), sequence (Q02750 whole entry): as the sequence (Q02750 whole entry) above
mouse KSR1-Nanoluc (KSR-bound MEK), sequence (Q61097 whole entry): as the sequence (Q61097 whole entry) above

Row | SMILES | difference in potency (IC50) between KSR1-luc and MEK1-luc [1] | dissociation after washout on KSR1-luc (BRET signal recovery) (KSR1-luc (KSR-bound MEK)) | dissociation after washout on MEK1-luc (MEK1-luc) | co-immunoprecipitation of BRAF via endogenous MEK [2] | dose response on RET-luc (RET-luc) | dose response on SRC-luc (SRC-luc) | co-immunoprecipitation of KSR1 via endogenous MEK [3]
1 | O=C(c1ccc(F)c(F)c1Nc1ccc(I)cc1F)N1CC(O)([C@@H]2CCCCN2)C1 [cobimetinib, Cobimetinib] | ~ 20 fold | dissociated more readily | dissociated more readily | – | – | – | –
2 | CC(=O)Nc1cccc(-n2c(=O)n(C3CC3)c(=O)c3c(Nc4ccc(I)cc4F)n(C)c(=O)c(C)c32)c1 [trametinib, Trametinib] | – | – | – | diminished binding of BRAF | no discernible dose response | no discernible dose response | sustained pulldown of KSR1
